System: SF-268
Experiment: Anticancer activity against human SF268 cells assessed as cell growth promotion at 10^-5 M after 48 hrs by SRB assay relative to control
Assay type: functional

SMILES | Activity [%]
N#Cc1ccc(/C=C/c2ccc(NC(=O)c3ccccc3NC(=O)c3ccco3)cc2)cc1 | 104

System: SNB-19
Experiment: Anticancer activity against human SNB19 cells assessed as cell growth promotion at 10^-5 M after 48 hrs by SRB assay relative to control
Assay type: functional

SMILES | Activity [%]
N#Cc1ccc(/C=C/c2ccc(NC(=O)c3ccccc3NC(=O)c3ccco3)cc2)cc1 | 111

System: U-251
Experiment: Anticancer activity against human U251 cells assessed as cell growth promotion at 10^-5 M after 48 hrs by SRB assay relative to control
Assay type: functional

SMILES | Activity [%]
N#Cc1ccc(/C=C/c2ccc(NC(=O)c3ccccc3NC(=O)c3ccco3)cc2)cc1 | 100

System: Malme-3M
Experiment: Anticancer activity against human MALME-3M cells assessed as cell growth promotion at 10^-5 M after 48 hrs by SRB assay relative to control
Assay type: functional

SMILES | Activity [%]
N#Cc1ccc(/C=C/c2ccc(NC(=O)c3ccccc3NC(=O)c3ccco3)cc2)cc1 | 108

System: CCRF-CEM
Experiment: Anticancer activity against human CCRF-CEM cells assessed as cell growth promotion at 10^-5 M after 48 hrs by SRB assay relative to control
Assay type: functional

SMILES | Activity [%]
N#Cc1ccc(/C=C/c2ccc(NC(=O)c3ccccc3NC(=O)c3ccco3)cc2)cc1 | 96.43

System: M14
Experiment: Anticancer activity against human M14 cells assessed as cell growth promotion at 10^-5 M after 48 hrs by SRB assay relative to control
Assay type: functional

SMILES | Activity [%]
N#Cc1ccc(/C=C/c2ccc(NC(=O)c3ccccc3NC(=O)c3ccco3)cc2)cc1 | 112

System: MDA-MB-435
Experiment: Anticancer activity against human MDA-MB-435 cells assessed as cell growth promotion at 10^-5 M after 48 hrs by SRB assay relative to control
Assay type: functional

SMILES | Activity [%]
N#Cc1ccc(/C=C/c2ccc(NC(=O)c3ccccc3NC(=O)c3ccco3)cc2)cc1 | 108

System: SK-MEL-5
Experiment: Anticancer activity against human SK-MEL-5 cells assessed as cell growth promotion at 10^-5 M after 48 hrs by SRB assay relative to control
Assay type: functional

SMILES | Activity [%]
N#Cc1ccc(/C=C/c2ccc(NC(=O)c3ccccc3NC(=O)c3ccco3)cc2)cc1 | 103

System: UACC-257
Experiment: Anticancer activity against human UACC257 cells assessed as cell growth promotion at 10^-5 M after 48 hrs by SRB assay relative to control
Assay type: functional

SMILES | Activity [%]
N#Cc1ccc(/C=C/c2ccc(NC(=O)c3ccccc3NC(=O)c3ccco3)cc2)cc1 | 103

System: UACC-62
Experiment: Anticancer activity against human UACC62 cells assessed as cell growth promotion at 10^-5 M after 48 hrs by SRB assay relative to control
Assay type: functional

SMILES | Activity [%]
N#Cc1ccc(/C=C/c2ccc(NC(=O)c3ccccc3NC(=O)c3ccco3)cc2)cc1 | 99

System: OVCAR-3
Experiment: Anticancer activity against human OVCAR3 cells assessed as cell growth promotion at 10^-5 M after 48 hrs by SRB assay relative to control
Assay type: functional

SMILES | Activity [%]
N#Cc1ccc(/C=C/c2ccc(NC(=O)c3ccccc3NC(=O)c3ccco3)cc2)cc1 | 107

System: OVCAR-5
Experiment: Anticancer activity against human OVCAR5 cells assessed as cell growth promotion at 10^-5 M after 48 hrs by SRB assay relative to control
Assay type: functional

SMILES | Activity [%]
N#Cc1ccc(/C=C/c2ccc(NC(=O)c3ccccc3NC(=O)c3ccco3)cc2)cc1 | 105

System: NCI/ADR-RES
Experiment: Anticancer activity against human NCI/ADR-RES cells assessed as cell growth promotion at 10^-5 M after 48 hrs by SRB assay relative to control
Assay type: functional

SMILES | Activity [%]
N#Cc1ccc(/C=C/c2ccc(NC(=O)c3ccccc3NC(=O)c3ccco3)cc2)cc1 | 109

System: SK-OV-3
Experiment: Anticancer activity against human SKOV3 cells assessed as cell growth promotion at 10^-5 M after 48 hrs by SRB assay relative to control
Assay type: functional

SMILES | Activity [%]
N#Cc1ccc(/C=C/c2ccc(NC(=O)c3ccccc3NC(=O)c3ccco3)cc2)cc1 | 111

System: 786-0
Experiment: Anticancer activity against human 786-0 cells assessed as cell growth promotion at 10^-5 M after 48 hrs by SRB assay relative to control
Assay type: functional

SMILES | Activity [%]
N#Cc1ccc(/C=C/c2ccc(NC(=O)c3ccccc3NC(=O)c3ccco3)cc2)cc1 | 115

System: A498
Experiment: Anticancer activity against human A498 cells assessed as cell growth promotion at 10^-5 M after 48 hrs by SRB assay relative to control
Assay type: functional

SMILES | Activity [%]
N#Cc1ccc(/C=C/c2ccc(NC(=O)c3ccccc3NC(=O)c3ccco3)cc2)cc1 | 94.62

System: CAKI-1
Experiment: Anticancer activity against human Caki1 cells assessed as cell growth promotion at 10^-5 M after 48 hrs by SRB assay relative to control
Assay type: functional

SMILES | Activity [%]
N#Cc1ccc(/C=C/c2ccc(NC(=O)c3ccccc3NC(=O)c3ccco3)cc2)cc1 | 83.31

System: RXF 393
Experiment: Anticancer activity against human RXF393 cells assessed as cell growth promotion at 10^-5 M after 48 hrs by SRB assay relative to control
Assay type: functional

SMILES | Activity [%]
N#Cc1ccc(/C=C/c2ccc(NC(=O)c3ccccc3NC(=O)c3ccco3)cc2)cc1 | 114

System: SN12C
Experiment: Anticancer activity against human SN12C cells assessed as cell growth promotion at 10^-5 M after 48 hrs by SRB assay relative to control
Assay type: functional

SMILES | Activity [%]
N#Cc1ccc(/C=C/c2ccc(NC(=O)c3ccccc3NC(=O)c3ccco3)cc2)cc1 | 104

System: UO-31
Experiment: Anticancer activity against human UO31 cells assessed as cell growth promotion at 10^-5 M after 48 hrs by SRB assay relative to control
Assay type: functional

SMILES | Activity [%]
N#Cc1ccc(/C=C/c2ccc(NC(=O)c3ccccc3NC(=O)c3ccco3)cc2)cc1 | 84.8

System: HL-60(TB)
Experiment: Anticancer activity against human HL-60(TB) cells assessed as cell growth promotion at 10^-5 M after 48 hrs by SRB assay relative to control
Assay type: functional
Summary of the method: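 NCI-60 single-dose screen: compound at 10^-5 M, 48 h at 37 °C, 5% CO2; cells grown in RPMI 1640 with 5% FBS and 2 mM L-glutamine, pre-incubated 24 h before dosing. Adherent cells fixed with cold TCA; endpoint is sulforhodamine B protein staining. Percent growth of treated cells is reported relative to untreated control.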

SMILES | Activity [%]
N#Cc1ccc(/C=C/c2ccc(NC(=O)c3ccccc3NC(=O)c3ccco3)cc2)cc1 | 84.98

System: K562
Experiment: Anticancer activity against human K562 cells assessed as cell growth promotion at 10^-5 M after 48 hrs by SRB assay relative to control
Assay type: functional

SMILES | Activity [%]
N#Cc1ccc(/C=C/c2ccc(NC(=O)c3ccccc3NC(=O)c3ccco3)cc2)cc1 | 94.72

System: MOLT-4
Experiment: Anticancer activity against human MOLT4 cells assessed as cell growth promotion at 10^-5 M after 48 hrs by SRB assay relative to control
Assay type: functional

SMILES | Activity [%]
N#Cc1ccc(/C=C/c2ccc(NC(=O)c3ccccc3NC(=O)c3ccco3)cc2)cc1 | 99.1

System: MDA-MB-231
Experiment: Anticancer activity against human MDA-MB-231 cells assessed as cell growth promotion at 10^-5 M after 48 hrs by SRB assay relative to control
Assay type: functional

SMILES | Activity [%]
N#Cc1ccc(/C=C/c2ccc(NC(=O)c3ccccc3NC(=O)c3ccco3)cc2)cc1 | 94.46

System: not listed separately
Experiment: Anticancer activity against human Hs 578T cells assessed as cell growth promotion at 10^-5 M after 48 hrs by SRB assay relative to control
Assay type: functional

SMILES | Activity [%]
N#Cc1ccc(/C=C/c2ccc(NC(=O)c3ccccc3NC(=O)c3ccco3)cc2)cc1 | 100

System: T47D
Experiment: Anticancer activity against human T47D cells assessed as cell growth promotion at 10^-5 M after 48 hrs by SRB assay relative to control
Assay type: functional

SMILES | Activity [%]
N#Cc1ccc(/C=C/c2ccc(NC(=O)c3ccccc3NC(=O)c3ccco3)cc2)cc1 | 103

System: not listed separately
Experiment: Anticancer activity against human […] cells assessed as cell growth promotion at 10^-5 M after 48 hrs by SRB assay relative to control
Assay type: functional

SMILES | Activity [%]
N#Cc1ccc(/C=C/c2ccc(NC(=O)c3ccccc3NC(=O)c3ccco3)cc2)cc1 | 108

System: SR
Experiment: Anticancer activity against human SR cells assessed as cell growth promotion at 10^-5 M after 48 hrs by SRB assay relative to control
Assay type: functional

SMILES | Activity [%]
N#Cc1ccc(/C=C/c2ccc(NC(=O)c3ccccc3NC(=O)c3ccco3)cc2)cc1 | 109

System: EKVX
Experiment: Anticancer activity against human EKVX cells assessed as cell growth promotion at 10^-5 M after 48 hrs by SRB assay relative to control
Assay type: functional

SMILES | Activity [%]
N#Cc1ccc(/C=C/c2ccc(NC(=O)c3ccccc3NC(=O)c3ccco3)cc2)cc1 | 88.81

System: HOP-62
Experiment: Anticancer activity against human HOP62 cells assessed as cell growth promotion at 10^-5 M after 48 hrs by SRB assay relative to control
Assay type: functional

SMILES | Activity [%]
N#Cc1ccc(/C=C/c2ccc(NC(=O)c3ccccc3NC(=O)c3ccco3)cc2)cc1 | 111

System: NCI-H23
Experiment: Anticancer activity against human NCI-H23 cells assessed as cell growth promotion at 10^-5 M after 48 hrs by SRB assay relative to control
Assay type: functional

SMILES | Activity [%]
N#Cc1ccc(/C=C/c2ccc(NC(=O)c3ccccc3NC(=O)c3ccco3)cc2)cc1 | 94.62

System: NCI-H322M
Experiment: Anticancer activity against human NCI-H322M cells assessed as cell growth promotion at 10^-5 M after 48 hrs by SRB assay relative to control
Assay type: functional

SMILES | Activity [%]
N#Cc1ccc(/C=C/c2ccc(NC(=O)c3ccccc3NC(=O)c3ccco3)cc2)cc1 | 102

System: NCI-H460
Experiment: Anticancer activity against human NCI-H460 cells assessed as cell growth promotion at 10^-5 M after 48 hrs by SRB assay relative to control
Assay type: functional

SMILES | Activity [%]
N#Cc1ccc(/C=C/c2ccc(NC(=O)c3ccccc3NC(=O)c3ccco3)cc2)cc1 | 116

System: HCT-116
Experiment: Anticancer activity against human HCT116 cells assessed as cell growth promotion at 10^-5 M after 48 hrs by SRB assay relative to control
Assay type: functional

SMILES | Activity [%]
N#Cc1ccc(/C=C/c2ccc(NC(=O)c3ccccc3NC(=O)c3ccco3)cc2)cc1 | 103

System: HCT-15
Experiment: Anticancer activity against human HCT15 cells assessed as cell growth promotion at 10^-5 M after 48 hrs by SRB assay relative to control
Assay type: functional

SMILES | Activity [%]
N#Cc1ccc(/C=C/c2ccc(NC(=O)c3ccccc3NC(=O)c3ccco3)cc2)cc1 | 104

System: KM12
Experiment: Anticancer activity against human KM12 cells assessed as cell growth promotion at 10^-5 M after 48 hrs by SRB assay relative to control
Assay type: functional

SMILES | Activity [%]
N#Cc1ccc(/C=C/c2ccc(NC(=O)c3ccccc3NC(=O)c3ccco3)cc2)cc1 | 107

System: SW-620
Experiment: Anticancer activity against human SW620 cells assessed as cell growth promotion at 10^-5 M after 48 hrs by SRB assay relative to control
Assay type: functional

SMILES | Activity [%]
N#Cc1ccc(/C=C/c2ccc(NC(=O)c3ccccc3NC(=O)c3ccco3)cc2)cc1 | 106

Reference: ChEMBL document CHEMBL1781959, “Synthesis and in vitro antitumor activity of substituted quinazoline and quinoxaline derivatives: search for anticancer agent” (Eur J Med Chem, 2011)
